SMILES strings stand for the structures. pIC50, pKd: −log10 of the molar value. *1 amine or outer side, *2 acyl side, *3 side chain or, on linkers, in order; H or OH if unused. Where a SMILES comes first, the peptide text is derived from it. [ ]: non-standard residue; d: D form. The star is where a group is joined. X2 = O=C(c1cc(N=C=S)ccc1-c1c2ccc(=O)cc-2oc2cc(O)ccc12)*; Achc(cis-1,4) = O=C([C@H]1CC[C@@H](N[*:1])CC1)[*:2]; Achc(trans-4) = O=C([C@H]1CC[C@H](N[*:1])CC1)[*:2]; Azetidine3carboxylic = O=C(C1CN([*:1])C1)[*:2]; Phac(3-amino) = O=C(Cc1cccc(N[*:1])c1)[*:2]; X3 = C=CCCN([C@@H](CC(C)C)C(=O)[*:2])[*:1]; pY = N[C@@H](Cc1ccc(OP(=O)(O)O)cc1)C(=O)O; X1 = O=C(C1CN([*:3])CCN1[*:1])[*:2]; Trx = NC[C@H]1CC[C@H](C(=O)O)CC1; X6 = O=C([C@H](O)CCN[*:1])[*:2]; X4 = O=C(CC(O)CN[*:1])[*:2]; 4Amb = NCc1ccc(C(=O)O)cc1; 4Abz = Nc1ccc(C(=O)O)cc1; NH(but-3-enyl) = C=CCCN*; Inp = O=C(O)C1CCNCC1

As usually defined, the pIC50 is the IC50 on a negative log10 scale, so that one unit is a factor of ten. A high value points to a low IC50. For orientation: pKd means the Kd on a negative log10 scale, so that one unit is a factor of ten. A lower pKd goes with a large Kd.

For the first experiment, the target named is T1, SHC-transforming protein 1 (Homo sapiens, UniProt P29353).
T1 sequence (P29353 whole entry): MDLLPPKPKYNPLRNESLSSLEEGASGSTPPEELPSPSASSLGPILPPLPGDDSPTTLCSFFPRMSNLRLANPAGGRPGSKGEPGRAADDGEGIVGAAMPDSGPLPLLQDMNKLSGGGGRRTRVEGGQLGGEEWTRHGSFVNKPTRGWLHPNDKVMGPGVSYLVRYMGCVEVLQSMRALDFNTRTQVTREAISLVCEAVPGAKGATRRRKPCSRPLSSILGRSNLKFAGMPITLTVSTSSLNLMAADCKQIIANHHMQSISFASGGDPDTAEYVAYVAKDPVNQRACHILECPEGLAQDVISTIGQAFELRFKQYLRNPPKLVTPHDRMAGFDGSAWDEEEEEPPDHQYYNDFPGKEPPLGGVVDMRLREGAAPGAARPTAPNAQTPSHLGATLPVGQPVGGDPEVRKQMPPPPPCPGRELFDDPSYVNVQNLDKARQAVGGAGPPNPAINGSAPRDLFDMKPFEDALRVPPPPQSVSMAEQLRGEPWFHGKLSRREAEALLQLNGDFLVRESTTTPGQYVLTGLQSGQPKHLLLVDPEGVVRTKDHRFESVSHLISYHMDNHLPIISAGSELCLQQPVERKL
Kind of experiment: Displacement of FITC-tagged NH-(CH2)4-CO-phospho-tyrosine-glutamine-glycine-leucine-serine-amide from Shc Src homology 2 domain by fluorescence anisotropy competition assay. An outline of the steps:
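Competition: preformed complex of 2 μM Shc SH2 protein with 10 nM FITC-labelled reference peptide in HEPES/NaCl pH 7.5 buffer, 10% DMSO; unlabelled peptides serially diluted from 500 μM. Anisotropy read at 485/535 nm. Fractional binding fitted with an order-3 spline with three knots; IC50 taken where the spline reaches one half.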
In turn, `C=CCCNC(=O)[C@H](CC(C)C)N(CCC=C)C(=O)CNC(=O)[C@H](CCC(N)=O)NC(=O)[C@H](Cc1ccc(OP(=O)(O)O)cc1)NC(C)=O` [4-((2S,5S,11S)-2-acetamido-5-(3-amino-3-oxopropyl)-10-(but-3-enyl)-11-isobutyl-3,6,9,12-tetraoxo-4,7,10,13-tetraazaheptadec-16-enyl)phenyl dihydrogen phosphate] gave a pIC50 of 4.08. For `C=CCCNC(=O)[C@H](CO)NC(=O)[C@H](CC(C)C)N(CCC=C)C(=O)CNC(=O)[C@H](CCC(N)=O)NC(=O)[C@H](Cc1ccc(OP(=O)(O)O)cc1)NC(C)=O` [4-((2S,5S,11S,14S)-2-acetamido-5-(3-amino-3-oxopropyl)-10-(but-3-enyl)-14-(hydroxymethyl)-11-isobutyl-3,6,9,12,15-pentaoxo-4,7,10,13,16-pentaazaicos-19-enyl)phenyl dihydrogen phosphate] (Ac-[pY]QG[X3]S-{NH(but-3-enyl)}), the pIC50 is 4.05.

A further experiment addresses T1, SHC-transforming protein 1. The experiment in a line: Binding affinity to Shc Src homology 2 domain by fluorescence anisotropy. The essentials:
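Direct binding: 5 nM N-terminal fluorescein-labelled peptide in 10 mM HEPES, 150 mM NaCl pH 7.5 with 10% (v/v) DMSO; Shc SH2 protein serially diluted from 100 μM. Excitation 485 nm, parallel and perpendicular emission at 535 nm. Kd from fitting anisotropy versus protein concentration to a single-site binding model.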
Background: In fluorescence polarisation assays a small probe gives low polarisation when free and higher when bound to something large.
Molecule `CC(C)C[C@H](NC(=O)CNC(=O)[C@H](CCC(N)=O)NC(=O)[C@H](Cc1ccc(OP(=O)(O)O)cc1)NC(=O)[C@H](O)CCNC(=O)c1cc(N=C=S)ccc1-c1c2ccc(=O)cc-2oc2cc(O)ccc12)C(=O)N[C@@H](CO)C(N)=O` [4-((2S,5S,11S,14S)-1-amino-11-(3-amino-3-oxopropyl)-14-((R)-2-hydroxy-4-(2-(6-hydroxy-3-oxo-3H-xanthen-9-yl)-5-isothiocyanatobenzamido)butanamido)-2-(hydroxymethyl)-5-isobutyl-1,4,7,10,13-pentaoxo-3,6,9,12-tetraazapentadecan-15-yl)phenyl dihydrogen phosphate] (X2-[X6][pY]QGLS-NH2) showed a pKd of 5.05.

Take `CC(C)C[C@H](NC(=O)CNC(=O)[C@H](CCC(N)=O)NC(=O)[C@H](Cc1ccc(OP(=O)(O)O)cc1)NC(=O)c1ccc(NC(=O)c2cc(N=C=S)ccc2-c2c3ccc(=O)cc-3oc3cc(O)ccc23)cc1)C(=O)N[C@@H](CO)C(N)=O` [4-((2S,5S,11S,14S)-1-amino-11-(3-amino-3-oxopropyl)-14-(4-(2-(6-hydroxy-3-oxo-3H-xanthen-9-yl)-5-isothiocyanatobenzamido)benzamido)-2-(hydroxymethyl)-5-isobutyl-1,4,7,10,13-pentaoxo-3,6,9,12-tetraazapentadecan-15-yl)phenyl dihydrogen phosphate] ({X2-4Abz}-[pY]QGLS-NH2): the pKd was 4.62. In turn, `CC(C)C[C@H](NC(=O)CNC(=O)[C@H](CCC(N)=O)NC(=O)[C@H](Cc1ccc(OP(=O)(O)O)cc1)NC(=O)C1CN(C(=O)c2cc(N=C=S)ccc2-c2c3ccc(=O)cc-3oc3cc(O)ccc23)C1)C(=O)N[C@@H](CO)C(N)=O` [4-((2S,5S,11S,14S)-1-amino-11-(3-amino-3-oxopropyl)-14-(1-(2-(6-hydroxy-3-oxo-3H-xanthen-9-yl)-5-isothiocyanatobenzoyl)azetidine-3-carboxamido)-2-(hydroxymethyl)-5-isobutyl-1,4,7,10,13-pentaoxo-3,6,9,12-tetraazapentadecan-15-yl)phenyl dihydrogen phosphate] (X2-[Azetidine3carboxylic][pY]QGLS-NH2) gave a pKd of 5.28. On to `CC(C)C[C@H](NC(=O)CNC(=O)[C@H](CCC(N)=O)NC(=O)[C@H](Cc1ccc(OP(=O)(O)O)cc1)NC(=O)C1CCN(C(=O)c2cc(N=C=S)ccc2-c2c3ccc(=O)cc-3oc3cc(O)ccc23)CC1)C(=O)N[C@@H](CO)C(N)=O` [4-((2S,5S,11S,14S)-1-amino-11-(3-amino-3-oxopropyl)-14-(1-(2-(6-hydroxy-3-oxo-3H-xanthen-9-yl)-5-isothiocyanatobenzoyl)piperidine-4-carboxamido)-2-(hydroxymethyl)-5-isobutyl-1,4,7,10,13-pentaoxo-3,6,9,12-tetraazapentadecan-15-yl)phenyl dihydrogen phosphate] ({X2-Inp}-[pY]QGLS-NH2), for which the pKd was 4.85. In turn, `CC(C)C[C@H](NC(=O)CNC(=O)[C@H](CCC(N)=O)NC(=O)[C@H](Cc1ccc(OP(=O)(O)O)cc1)NC(=O)c1ccc(CNC(=O)c2cc(N=C=S)ccc2-c2c3ccc(=O)cc-3oc3cc(O)ccc23)cc1)C(=O)N[C@@H](CO)C(N)=O` [4-((2S,5S,11S,14S)-1-amino-11-(3-amino-3-oxopropyl)-14-(4-((2-(6-hydroxy-3-oxo-3H-xanthen-9-yl)-5-isothiocyanatobenzamido)methyl)benzamido)-2-(hydroxymethyl)-5-isobutyl-1,4,7,10,13-pentaoxo-3,6,9,12-tetraazapentadecan-15-yl)phenyl dihydrogen phosphate] ({X2-4Amb}-[pY]QGLS-NH2) showed a pKd of 4.91.

Consider `CC(C)C[C@H](NC(=O)CNC(=O)[C@H](CCC(N)=O)NC(=O)[C@H](Cc1ccc(OP(=O)(O)O)cc1)NC(=O)C1CN(C(=O)c2cc(N=C=S)ccc2-c2c3ccc(=O)cc-3oc3cc(O)ccc23)CCN1)C(=O)N[C@@H](CO)C(N)=O` (stereo partly drawn) [4-((2S,5S,11S,14S)-1-amino-11-(3-amino-3-oxopropyl)-14-(4-(2-(6-hydroxy-3-oxo-3H-xanthen-9-yl)-5-isothiocyanatobenzoyl)piperazine-2-carboxamido)-2-(hydroxymethyl)-5-isobutyl-1,4,7,10,13-pentaoxo-3,6,9,12-tetraazapentadecan-15-yl)phenyl dihydrogen phosphate] (H-[X1](X2)[pY]QGLS-NH2), for which the pKd was 5.02. The molecule `CC(C)C[C@H](NC(=O)CNC(=O)[C@H](CCC(N)=O)NC(=O)[C@H](Cc1ccc(OP(=O)(O)O)cc1)NC(=O)[C@H]1CC[C@H](CNC(=O)c2cc(N=C=S)ccc2-c2c3ccc(=O)cc-3oc3cc(O)ccc23)CC1)C(=O)N[C@@H](CO)C(N)=O` [trans-4-((2S,5S,11S,14S)-1-amino-11-(3-amino-3-oxopropyl)-14-(4-((2-(6-hydroxy-3-oxo-3H-xanthen-9-yl)-5-isothiocyanatobenzamido)methyl)cyclohexanecarboxamido)-2-(hydroxymethyl)-5-isobutyl-1,4,7,10,13-pentaoxo-3,6,9,12-tetraazapentadecan-15-yl)phenyl dihydrogen phosphate] ({X2-Trx}-[pY]QGLS-NH2) showed a pKd of 4.74. `CC(C)C[C@H](NC(=O)CNC(=O)[C@H](CCC(N)=O)NC(=O)[C@H](Cc1ccc(OP(=O)(O)O)cc1)NC(=O)[C@H]1CC[C@@H](NC(=O)c2cc(N=C=S)ccc2-c2c3ccc(=O)cc-3oc3cc(O)ccc23)CC1)C(=O)N[C@@H](CO)C(N)=O` [cis-4-((2S,5S,11S,14S)-1-amino-11-(3-amino-3-oxopropyl)-14-(4-(2-(6-hydroxy-3-oxo-3H-xanthen-9-yl)-5-isothiocyanatobenzamido)cyclohexanecarboxamido)-2-(hydroxymethyl)-5-isobutyl-1,4,7,10,13-pentaoxo-3,6,9,12-tetraazapentadecan-15-yl)phenyl dihydrogen phosphate] (X2-[Achc(cis-1,4)][pY]QGLS-NH2) showed a pKd of 6.30. The same measure, in the same setting: the result for `CC(C)C[C@H](NC(=O)CNC(=O)[C@H](CCC(N)=O)NC(=O)[C@H](Cc1ccc(OP(=O)(O)O)cc1)NC(=O)[C@H]1CC[C@H](NC(=O)c2cc(N=C=S)ccc2-c2c3ccc(=O)cc-3oc3cc(O)ccc23)CC1)C(=O)N[C@@H](CO)C(N)=O` [trans-4-((2S,5S,11S,14S)-1-amino-11-(3-amino-3-oxopropyl)-14-(4-(2-(6-hydroxy-3-oxo-3H-xanthen-9-yl)-5-isothiocyanatobenzamido)cyclohexanecarboxamido)-2-(hydroxymethyl)-5-isobutyl-1,4,7,10,13-pentaoxo-3,6,9,12-tetraazapentadecan-15-yl)phenyl dihydrogen phosphate] (X2-[Achc(trans-4)][pY]QGLS-NH2) reads 4.60; that for `CC(C)C[C@H](NC(=O)CNC(=O)[C@H](CCC(N)=O)NC(=O)[C@H](Cc1ccc(OP(=O)(O)O)cc1)NC(=O)Cc1cccc(NC(=O)c2cc(N=C=S)ccc2-c2c3ccc(=O)cc-3oc3cc(O)ccc23)c1)C(=O)N[C@@H](CO)C(N)=O` [4-((2S,5S,11S,14S)-1-amino-11-(3-amino-3-oxopropyl)-14-(2-(3-(2-(6-hydroxy-3-oxo-3H-xanthen-9-yl)-5-isothiocyanatobenzamido)phenyl)acetamido)-2-(hydroxymethyl)-5-isobutyl-1,4,7,10,13-pentaoxo-3,6,9,12-tetraazapentadecan-15-yl)phenyl dihydrogen phosphate] (X2-[Phac(3-amino)][pY]QGLS-NH2), 6.11. The same measure, in the same setting: with `CC(C)C[C@H](NC(=O)CNC(=O)[C@H](CCC(N)=O)NC(=O)[C@H](Cc1ccc(OP(=O)(O)O)cc1)NC(=O)CC(O)CNC(=O)c1cc(N=C=S)ccc1-c1c2ccc(=O)cc-2oc2cc(O)ccc12)C(=O)N[C@@H](CO)C(N)=O` (stereo partly drawn) [4-((2S,5S,11S,14S)-1-amino-11-(3-amino-3-oxopropyl)-14-(3-hydroxy-4-(2-(6-hydroxy-3-oxo-3H-xanthen-9-yl)-5-isothiocyanatobenzamido)butanamido)-2-(hydroxymethyl)-5-isobutyl-1,4,7,10,13-pentaoxo-3,6,9,12-tetraazapentadecan-15-yl)phenyl dihydrogen phosphate] (X2-[X4][pY]QGLS-NH2) the figure was 5.07.

(Values after BindingDB's records for doi:10.1021/jm800789h (National Cancer Institute-Frederick, 2009).)
